Measurements reported in ChEMBL document CHEMBL1156126, “Synthesis of some new pyrazolo[3,4-d]pyrimidine derivatives of expected anticancer and radioprotective activity” (Eur J Med Chem, 2010).
Converted amounts (≈) assume the structure as drawn.

System: Mus musculus
Test: Radioprotective activity in 6Gy gamma irradiated Swiss albino mouse assessed as survival at 150 mg/kg, ip administered as 3 doses in alternative days up to 7 days relative to control
Format: functional
Conditions: route intraperitoneal
In short: (§1)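 Female Swiss albino mice (25–30 g), 10 per group. Test agent was suspended in carboxymethylcellulose and given ip every other day, 3 injections over 7 days, each 30 min before whole-body gamma irradiation (Cs-137, 6 Gy, 0.86 Gy/min). Groups were untreated, CMC, radiation-only and drug-only. Survival is the percentage of animals alive 7 days after the radiation dose.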

SMILES	Activity [%]
Nn1cnc2c(cnn2-c2ccccc2)c1=S	100

System: Mus musculus
Test: Radioprotective activity in 6Gy gamma irradiated Swiss albino mouse assessed as reduction in gamma irradiation-induced lipid peroxidation at 150 mg/kg, ip administered as 3 doses in alternative days up to 7 days pretreated 30 mins before gamma-irradiation relative to control
Format: functional
Parameters: scale not given: the % may be the effect or the level left
Conditions: route intraperitoneal

SMILES	Activity [%]
Nn1cnc2c(cnn2-c2ccccc2)c1=S	-6.19

System: Mus musculus
Test: Radioprotective activity in 6 Gy gamma irradiated Swiss albino mouse assessed as change blood superoxide dismutase activity at 150 mg/kg, ip administered as 3 doses in alternative days up to 7 days relative to control
Format: functional
Conditions: route intraperitoneal

SMILES	Activity [%]
Nn1cnc2c(cnn2-c2ccccc2)c1=S	-2.04

System: Mus musculus
Test: Radioprotective activity in 6Gy gamma irradiated Swiss albino mouse assessed as reduction in gamma irradiation-inhibited blood glutathione content at 150 mg/kg, ip administered as 3 doses in alternative days up to 7 days pretreated 30 mins before gamma-irradiation relative to control
Format: functional
Parameters: scale not given: the % may be the effect or the level left
Conditions: route intraperitoneal

SMILES	Activity [%]
Nn1cnc2c(cnn2-c2ccccc2)c1=S	9.63

System: not listed separately
Test: Antitumor activity against mouse EAC assessed as non viable cells at 50 ug/ml after 2 hrs by trypan blue exclusion assay
Format: functional, Ehrlich
Conditions: not given
In short: (§2)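 EAC cells aspirated from ascitic fluid of preinoculated mice (line maintained by weekly i.p. transplantation), suspended in saline at 2.5×10⁶/ml. Compounds dissolved in DMSO:saline 0.7:0.3 at 1, 0.75, 0.5, 0.25 mg/ml stocks; 0.1 ml added to 0.8 ml saline plus 0.1 ml cells. Incubation 37 °C, 2 h; non-viable cells counted by trypan blue exclusion. IC50 taken from survival-versus-concentration curve.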

SMILES	Activity [%]
Nn1c(=O)[nH]c2c(cnn2-c2ccccc2)c1=O	20
O=c1c2cnn(-c3ccccc3)c2ncn1Cc1ccccc1	10
Nn1cnc2c(cnn2-c2ccccc2)c1=S	10
O=c1c2cnn(-c3ccccc3)c2nc2ocnn12	0
O=c1c2cnn(-c3ccccc3)c2nc2[nH]c3ccccc3n12	0
S=c1nc2c3cnn(-c4ccccc4)c3ncn2[nH]1	10
O=C1/C(=C/c2ccccc2)N=C(c2ccccc2)N1n1cnc2c(cnn2-c2ccccc2)c1=O	0
O=c1oc2nc3c(cnn3-c3ccccc3)c(=O)n2c2ccccc12	10
CSC(=NS(=O)(=O)c1ccc(Nc2nn3c(=O)c4cnn(-c5ccccc5)c4nc3o2)cc1)SC	10
COc1cccc2c1C(=O)c1c(O)c3c(c(O)c1C2=O)C[C@@](O)(C(=O)CO)C[C@@H]3O[C@H]1C[C@H](N)[C@H](O)[C@H](C)O1 [DOXORUBICIN]	55

System: not listed separately
Test: Antitumor activity against mouse EAC after 2 hrs by trypan blue exclusion assay
Format: functional, cell-based
Conditions: Ehrlich
In short: as §2

SMILES	IC50 [µg/mL]
Nn1c(=O)[nH]c2c(cnn2-c2ccccc2)c1=O	100 (≈ 411 µM)
O=c1c2cnn(-c3ccccc3)c2ncn1Cc1ccccc1	90 (≈ 298 µM)
Nn1cnc2c(cnn2-c2ccccc2)c1=S	> 100
O=c1c2cnn(-c3ccccc3)c2nc2ocnn12	> 100
O=c1c2cnn(-c3ccccc3)c2nc2[nH]c3ccccc3n12	> 100
S=c1nc2c3cnn(-c4ccccc4)c3ncn2[nH]1	> 100
O=C1/C(=C/c2ccccc2)N=C(c2ccccc2)N1n1cnc2c(cnn2-c2ccccc2)c1=O	> 100
O=c1oc2nc3c(cnn3-c3ccccc3)c(=O)n2c2ccccc12	> 100
CSC(=NS(=O)(=O)c1ccc(Nc2nn3c(=O)c4cnn(-c5ccccc5)c4nc3o2)cc1)SC	> 100
COc1cccc2c1C(=O)c1c(O)c3c(c(O)c1C2=O)C[C@@](O)(C(=O)CO)C[C@@H]3O[C@H]1C[C@H](N)[C@H](O)[C@H](C)O1 [DOXORUBICIN]	52 (≈ 95.7 µM)

System: not listed separately
Test: Antitumor activity against mouse EAC assessed as non viable cells at 75 ug/ml after 2 hrs by trypan blue exclusion assay
Format: functional, Ehrlich
Conditions: not given
In short: as §2

SMILES	Activity [%]
Nn1c(=O)[nH]c2c(cnn2-c2ccccc2)c1=O	30
O=c1c2cnn(-c3ccccc3)c2ncn1Cc1ccccc1	20
Nn1cnc2c(cnn2-c2ccccc2)c1=S	10
O=c1c2cnn(-c3ccccc3)c2nc2ocnn12	0
O=c1c2cnn(-c3ccccc3)c2nc2[nH]c3ccccc3n12	0
S=c1nc2c3cnn(-c4ccccc4)c3ncn2[nH]1	10
O=C1/C(=C/c2ccccc2)N=C(c2ccccc2)N1n1cnc2c(cnn2-c2ccccc2)c1=O	0
O=c1oc2nc3c(cnn3-c3ccccc3)c(=O)n2c2ccccc12	30
CSC(=NS(=O)(=O)c1ccc(Nc2nn3c(=O)c4cnn(-c5ccccc5)c4nc3o2)cc1)SC	10
COc1cccc2c1C(=O)c1c(O)c3c(c(O)c1C2=O)C[C@@](O)(C(=O)CO)C[C@@H]3O[C@H]1C[C@H](N)[C@H](O)[C@H](C)O1 [DOXORUBICIN]	75

System: Mus musculus
Test: Radioprotective activity in 6Gy gamma irradiated Swiss albino mouse assessed as increase in blood glutathione content at 150 mg/kg, ip administered as 3 doses in alternative days up to 7 days relative to control
Conditions: route intraperitoneal

SMILES	Activity [%]
Nn1cnc2c(cnn2-c2ccccc2)c1=S	4.95

System: Mus musculus
Test: Radioprotective activity in 6Gy gamma irradiated Swiss albino mouse assessed as reduction in lipid peroxidation at 150 mg/kg, ip administered as 3 doses in alternative days up to 7 days relative to control
Format: functional
Parameters: scale not given: the % may be the effect or the level left
Conditions: route intraperitoneal

SMILES	Activity [%]
Nn1cnc2c(cnn2-c2ccccc2)c1=S	5.33

System: Mus musculus
Test: Radioprotective activity in 6 Gy gamma irradiated Swiss albino mouse assessed as change in gamma irradiation-induced blood superoxide dismutase activity at 150 mg/kg, ip administered as 3 doses in alternative days up to 7 days pretreated 30 mins before gamma-irradiation relative to control
Format: functional
Conditions: route intraperitoneal

SMILES	Activity [%]
Nn1cnc2c(cnn2-c2ccccc2)c1=S	-9.3

System: Mus musculus
Test: Radioprotective activity in 6Gy gamma irradiated Swiss albino mouse assessed as […] at 150 mg/kg, ip administered as 3 doses in alternative days up to 7 days pretreated 30 mins before gamma-irradiation relative to control
Format: functional
Conditions: route intraperitoneal
In short: as §1

SMILES	Activity [%]
Nn1cnc2c(cnn2-c2ccccc2)c1=S	100

System: not listed separately
Test: Antitumor activity against mouse EAC assessed as non viable cells at 100 ug/ml after 2 hrs by trypan blue exclusion assay
Format: functional, Ehrlich
Conditions: not given
In short: as §2

SMILES	Activity [%]
Nn1c(=O)[nH]c2c(cnn2-c2ccccc2)c1=O	50
O=c1c2cnn(-c3ccccc3)c2ncn1Cc1ccccc1	80
Nn1cnc2c(cnn2-c2ccccc2)c1=S	10
O=c1c2cnn(-c3ccccc3)c2nc2ocnn12	0
O=c1c2cnn(-c3ccccc3)c2nc2[nH]c3ccccc3n12	0
S=c1nc2c3cnn(-c4ccccc4)c3ncn2[nH]1	30
O=C1/C(=C/c2ccccc2)N=C(c2ccccc2)N1n1cnc2c(cnn2-c2ccccc2)c1=O	0
O=c1oc2nc3c(cnn3-c3ccccc3)c(=O)n2c2ccccc12	30
CSC(=NS(=O)(=O)c1ccc(Nc2nn3c(=O)c4cnn(-c5ccccc5)c4nc3o2)cc1)SC	20
COc1cccc2c1C(=O)c1c(O)c3c(c(O)c1C2=O)C[C@@](O)(C(=O)CO)C[C@@H]3O[C@H]1C[C@H](N)[C@H](O)[C@H](C)O1 [DOXORUBICIN]	100

System: not listed separately
Test: Antitumor activity against mouse EAC assessed as non viable cells at 25 ug/ml after 2 hrs by trypan blue exclusion assay
Format: functional, Ehrlich
Conditions: not given
In short: as §2

SMILES	Activity [%]
Nn1c(=O)[nH]c2c(cnn2-c2ccccc2)c1=O	10
O=c1c2cnn(-c3ccccc3)c2ncn1Cc1ccccc1	10
Nn1cnc2c(cnn2-c2ccccc2)c1=S	10
O=c1c2cnn(-c3ccccc3)c2nc2ocnn12	10
O=c1c2cnn(-c3ccccc3)c2nc2[nH]c3ccccc3n12	10
S=c1nc2c3cnn(-c4ccccc4)c3ncn2[nH]1	10
O=C1/C(=C/c2ccccc2)N=C(c2ccccc2)N1n1cnc2c(cnn2-c2ccccc2)c1=O	10
O=c1oc2nc3c(cnn3-c3ccccc3)c(=O)n2c2ccccc12	10
CSC(=NS(=O)(=O)c1ccc(Nc2nn3c(=O)c4cnn(-c5ccccc5)c4nc3o2)cc1)SC	10
COc1cccc2c1C(=O)c1c(O)c3c(c(O)c1C2=O)C[C@@](O)(C(=O)CO)C[C@@H]3O[C@H]1C[C@H](N)[C@H](O)[C@H](C)O1 [DOXORUBICIN]	20
